Results pooled from the literature.
Mode: inhibitor
HDAC6: Protein deacetylase HDAC6 (HDAC6, Homo sapiens, UniProt Q9UBN7)
KCNH2: Voltage-gated inwardly rectifying potassium channel KCNH2 (KCNH2, Homo sapiens, UniProt Q12809)
Dihydroorotate dehydrogenase, mitochondrial, putative: Dihydroorotate dehydrogenase, mitochondrial, putative (Plasmodium vivax, UniProt A5K1N1)

SMILES | target | effect on | method | cells | pH | IC50 [nM]
Cc1cc(OS(=O)(=O)Oc2ccccc2)cc(C(=O)NO)c1 | HDAC6 | enzyme activity | fluorescence |  |  | 3830
Cc1cc(Nc2nccc(C)n2)cc(-c2cnc([C@@]3(O)CC[C@H](C(=O)NCCCNC(=O)CCc4ccc5n4[B-](F)(F)[N+]4=C(c6ccc[nH]6)C=CC4=C5)C(C)(C)C3)s2)c1 | Tyrosine-protein kinase SYK (SYK, Homo sapiens, UniProt P43405) | enzyme activity | radiometric |  |  | 110
CC1(F)CN(C(=O)Cn2c(=O)c(C(=O)NCc3ccc(Cl)cc3)cc3nc(N4CCCC4=O)cnc32)C1 | KCNH2 | ion current | patch clamp |  |  | > 40000
Cc1c(C(=O)OC2CC2)nn(C)c1Cc1ccc(C(F)(F)F)nc1 | Dihydroorotate dehydrogenase, mitochondrial, putative | enzyme activity | absorbance |  |  | 16
O=C(NO)c1cccc(OS(=O)(=O)Oc2ccc(-c3cccc(C(F)(F)F)c3)cc2)c1 | HDAC6 | enzyme activity | fluorescence |  |  | 3100
CCn1cc(C)c2c(C(O)c3ccc(Cl)c(F)c3)n(C)nc2c1=O (stereo not shown) | Dihydroorotate dehydrogenase, mitochondrial, putative | enzyme activity | absorbance |  |  | 9.8
O=c1oc(-c2cccnc2)nc2ccccc12 | Prothrombin (F2, Homo sapiens, UniProt P00734) | enzyme activity | absorbance |  | pH 7.4 | ~970
CC(C)(C)c1ccc(OS(=O)(=O)Oc2cc(F)cc(C(=O)NO)c2)cc1 | HDAC6 | enzyme activity | fluorescence |  |  | 2100
Cn1nc2c(=O)n(C3CC3)ncc2c1[C@](N)(c1ccc(C(F)(F)F)c(Cl)c1)C1CC1 | Dihydroorotate dehydrogenase, mitochondrial, putative | enzyme activity | absorbance |  |  | 6.7
Cc1cc(C(C)(C)C)ccc1OS(=O)(=O)Oc1cc(F)cc(C(=O)NO)c1 | HDAC6 | enzyme activity | fluorescence |  |  | 3210
CCn1ncc2c([C@](O)(c3ccc(C(F)(F)F)c(Cl)c3)C3CC3)n(C)nc2c1=O | Dihydroorotate dehydrogenase, mitochondrial, putative | enzyme activity | absorbance |  |  | 5
COc1ccc2c(C(=S)N(C)CC(=O)O)cccc2c1C(F)(F)F | Aldo-keto reductase family 1 member B10 (AKR1B10, Homo sapiens, UniProt O60218, K125R) | enzyme activity |  |  |  | 124
COc1cnc2c(cc(C(=O)NCc3ccc(Cl)cc3)c(=O)n2CC(=O)N2CC(C)(F)C2)n1 | KCNH2 | ion current | patch clamp |  |  | 2910
COc1ccc(C[C@H]2COC(=O)[C@@H]2Cc2ccc(OCC(=O)Nc3ccc(C(=O)Nc4ccccc4N)cc3)c(OC)c2)cc1OC | HDAC6 | enzyme activity |  |  |  | > 10000
CCn1cnc2c([C@@](O)(CC)c3ccc(C(F)(F)F)nc3)n(C)nc2c1=O | Dihydroorotate dehydrogenase, mitochondrial, putative | enzyme activity | absorbance |  |  | 26
CNCCN1CCN(c2cnc3c(cc(C(=O)NCc4ccc(Cl)cc4)c(=O)n3CC(=O)N3CC(C)(F)C3)n2)C1=O | KCNH2 | ion current | patch clamp |  |  | > 40000
C=CS(=O)(=O)c1ccc(Nc2nc(OCC3CCCCC3)c3nc[nH]c3n2)cc1 | KCNH2 | ion current | patch clamp | HEK293 |  | 5940
CC[C@@](N)(c1cnc(C(F)(F)F)c(Cl)c1)c1c2ncn(C3CC3)c(=O)c2nn1C | Dihydroorotate dehydrogenase, mitochondrial, putative | enzyme activity | absorbance |  |  | 40
O=C(NO)c1cccc(OS(=O)(=O)Oc2ccc3ccccc3c2)c1 | HDAC6 | enzyme activity | fluorescence |  |  | 91
